This is a sample that favours compounds with a hit; in the whole collection about 12% have one here.
Diaph inh CS: diaphorase inhibition or chemical oxidation counter-screen; diaphorase resazurin-to-resorufin fluorescence, NADH, 16 min; bacterial (C. kluyveri) enzyme, not human; inhibition, % at 20 µM; 0.69% of 190,000 active;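 active = primary screen inhibition at 20 µM above a set limit, cut at about 50% in these data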
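material = Clostridium kluyveri diaphorase enzyme | amount = 0.14 U/mL diaphorase, enzyme working solution | schedule = incubation 16 min, room temperature | detection = fluorescence of resorufin formed from resazurin, Ex 544/Em 590 nm | benchmarks = positive control minus NADH, DMSO neutral control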
ROMK primary: human ROMK K+ channel modulation, primary screen; 2% of 130,000 active; P48048; B-score at 10 µM; Tet-inducible ROMK, thallium flux fluorescence; actives lie on both sides;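 active = signal ratio slope over the read window, or its plate-corrected B-score, at least 3 SD from the plate mean, either direction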;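 note: B-score of the F/F0 ratio slope over 7 to 12 s after thallium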
WT yeast gro inh: growth inhibition of WT yeast, mitochondrial fusion screen | mitochondrial fusion phenotypic screen, WT strain | 2.1% of 190,000 active | inhibition, % at 10 µM | AID 1362; in the data active = inhibition above about 58%; tested in S. cerevisiae
Cl transport mod: KCC2 (human) Cl- transport modulation | Q9H2X9 | KCC2 cells, thallium flux FluoZin-2 fluorescence | B-score of Tl+ flux slope (higher = more flux/activation; lower = inhibition) at 10 µM | 2.2% of 190,000 active | AID 1456;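 active = thallium flux slope and its plate-corrected score both differing from the plate sample mean at a set confidence after two filtering rounds, in either direction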;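 note: slope of fluorescence scaled to starting intensity during 10 to 20 s after thallium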
Target sequence (Q9H2X9 whole entry, looked up): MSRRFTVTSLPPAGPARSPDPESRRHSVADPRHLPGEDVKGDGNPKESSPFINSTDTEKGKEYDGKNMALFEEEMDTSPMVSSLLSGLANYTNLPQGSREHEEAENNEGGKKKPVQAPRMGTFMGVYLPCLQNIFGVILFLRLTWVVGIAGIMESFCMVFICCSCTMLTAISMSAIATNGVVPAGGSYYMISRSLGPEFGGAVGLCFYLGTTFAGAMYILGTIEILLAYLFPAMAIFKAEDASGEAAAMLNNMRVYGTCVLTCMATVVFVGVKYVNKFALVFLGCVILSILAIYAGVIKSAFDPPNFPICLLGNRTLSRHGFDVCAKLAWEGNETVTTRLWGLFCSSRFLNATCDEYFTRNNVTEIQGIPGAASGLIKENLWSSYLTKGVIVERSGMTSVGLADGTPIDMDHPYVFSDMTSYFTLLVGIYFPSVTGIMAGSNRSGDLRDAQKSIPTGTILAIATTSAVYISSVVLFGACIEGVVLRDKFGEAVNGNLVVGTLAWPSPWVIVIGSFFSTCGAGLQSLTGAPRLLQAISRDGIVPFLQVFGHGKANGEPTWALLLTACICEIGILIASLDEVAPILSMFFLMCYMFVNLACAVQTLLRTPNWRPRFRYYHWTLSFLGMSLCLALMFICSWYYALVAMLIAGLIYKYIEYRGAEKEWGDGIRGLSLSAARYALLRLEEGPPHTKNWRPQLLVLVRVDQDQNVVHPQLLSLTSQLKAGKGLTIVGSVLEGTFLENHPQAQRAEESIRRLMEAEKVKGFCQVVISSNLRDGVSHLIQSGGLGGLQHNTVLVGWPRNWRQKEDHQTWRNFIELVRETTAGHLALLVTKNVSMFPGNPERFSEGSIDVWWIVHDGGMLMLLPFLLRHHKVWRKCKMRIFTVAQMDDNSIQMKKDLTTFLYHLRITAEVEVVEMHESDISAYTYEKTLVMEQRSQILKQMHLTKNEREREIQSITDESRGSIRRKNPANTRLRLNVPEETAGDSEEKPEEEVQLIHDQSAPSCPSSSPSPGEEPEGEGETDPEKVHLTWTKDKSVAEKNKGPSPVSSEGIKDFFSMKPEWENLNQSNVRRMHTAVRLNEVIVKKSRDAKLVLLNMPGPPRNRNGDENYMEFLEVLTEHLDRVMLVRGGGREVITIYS
Lmaj promast: Leishmania major promastigote growth inhibition. AID 1063. 9% of 200,000 active. Leishmania major promastigotes, resazurin fluorescence viability. inhibition, % at 10 µM; in the data active = inhibition above about 50%;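 note: promastigotes grown with compound for 44 hours at 28 °C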
Diaphorase act: counter-screen for diaphorase-based assays: diaphorase activators and chemical reducers. activation factor at 20 µM. 0.005% of 190,000 active. Diaphorase/resazurin coupled assay, resorufin fluorescence, 16 min; stronger effect = higher value; 1 = vehicle wells, 0 = NADH-free wells;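 active = diaphorase activity raised at least twofold by the compound at 20 µM; inactive = activation factor below 2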
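Material: Clostridium kluyveri diaphorase, purified enzyme; Quantity: enzyme 0.07 U/mL final; Medium: HEPES pH 7.4 buffer with MgCl2 and Tween 20; Dosing: single compound dose of 20 µM, 1% DMSO final; Schedule: 16 min reaction at room temperature; Measured by: red resorufin fluorescence at 544/590 nm excitation/emission.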
Large screens that a line does not name were inactive.

COc1ccccc1C(=O)NCC1CCN(c2ccc(S(=O)(=O)N3CCOCC3)cc2)CC1	Lmaj promast 99.6
C=CCn1c(SCC(=O)NCc2ccc3c(c2)OCO3)nc2scc(-c3ccccc3)c2c1=O	none (no result: ROMK primary)
CCC(C)[C@@H](C(=O)N1CCNCC1)n1cc(CCCN=C(N)N)nn1 (some centres undefined)	none (no result: ROMK primary)
Cc1csc(NC(=O)[C@@H](NC(=O)c2ccccc2)C(C)C)n1	none
COc1cccc(C2=CC(c3cc(OC)ccc3OC)n3nnnc3N2)c1 (centres undefined)	Lmaj promast 92 (no result: ROMK primary)
Cc1cccc(-n2c(-c3ccoc3C)n[nH]c2=S)c1	none
CCOC(=O)C1CCN(Cc2ccc(OC)c(C)c2OC)CC1	Lmaj promast 63.8
CC1CN(c2ncnc3c2c(-c2ccccc2)cn3-c2ccc(F)cc2)CC(C)O1 (centres undefined)	WT yeast gro inh 75.2
Cn1c2ccccc2c(=O)c2c(=O)n(C3CCCCC3)c(-c3cccs3)nc21	none
O=C(CSc1ccc(-c2cccs2)nn1)NCc1ccccc1Cl	none
CC1=CCC(C(=O)O)(C(=O)N/N=C/c2cccs2)C(c2ccc([N+](=O)[O-])cc2)C1 (centres undefined)	WT yeast gro inh 69.5 (no result: Cl transport mod)
O=C(O)c1cc(C(=O)O)cc(-c2ccc(/C=c3/sc4nc5ccccc5n4c3=O)o2)c1	Diaph inh CS 98
CNc1nc(Nc2ccc(Br)cc2)nc(N)c1[N+](=O)[O-]	Lmaj promast 50
COc1ccc(-c2nc3ccccc3c(C(=O)Nc3ccc(S(=O)(=O)Nc4cc(C)on4)cc3)c2C)cc1	ROMK primary 4.2
COc1cc(CN2CCC(CO)(CCOc3ccccc3)CC2)cc(OC)c1OC	Lmaj promast 87.4
O=C(/C=C/c1ccccc1Cl)N1CCN(c2ncccn2)CC1	Lmaj promast 58.9 (no result: ROMK primary)
CCOC(=O)C1CCN(CCC(=O)Nc2ccc(C)cc2)CC1	Lmaj promast 56.5 (no result: Diaph inh CS, Diaphorase act)
CN(c1ccccc1C(=O)Nc1ccc(S(=O)(=O)N2CCOCC2)cc1)S(=O)(=O)c1ccccc1	Lmaj promast 91
CCN1CCN(CCCN(Cc2ccco2)C(=S)Nc2cc(Cl)ccc2C)CC1	Lmaj promast 72
CCN(CC)C(=O)COc1ccc(Br)cc1Cl	none (no result: ROMK primary, Cl transport mod)
Cc1ccc(C)n1-c1ccccc1N1CCCCC1	none
Cc1cc(C)c2nc(N3CCCC(C(=O)N4CCN(c5ncccn5)CC4)C3)sc2c1 (centres undefined)	WT yeast gro inh 67
CCCOc1ccc(C(=O)CCN2CCCCC2)cc1	Lmaj promast 89.8
Cc1ccc(CNS(=O)(=O)NCc2ccccc2)cc1	none (no result: Cl transport mod)
COc1ccc(Nc2nc3ccccc3c(=O)s2)c(OC)c1	none
O=C1CC(SC(=Nc2ccccc2)Nc2ccccc2)C(=O)N1c1ccc(Cl)c(Cl)c1 (centres undefined)	WT yeast gro inh 62, Lmaj promast 66
Cc1ccc[n+](CC(=O)/C=C2\N(C)c3ccccc3C2(C)C)c1	none
O=C(Nc1nccs1)C1Cc2ccccc2CN1S(=O)(=O)c1ccc(F)cc1 (centres undefined)	Lmaj promast 66 (no result: ROMK primary)
O=c1[nH]c(-c2ccc(Cl)cc2)nc(=S)[nH]1	none (no result: Diaph inh CS, WT yeast gro inh, Lmaj promast, Diaphorase act)
C#CCNC(=O)C1=C[C@H](c2ccc(C(F)(F)F)cc2)C[C@H](OCc2ccc(CO)cc2)O1	none (no result: ROMK primary)
CCOC(=O)Nc1ccc2c(c1)N(C(=O)N(CC)CC)c1ccccc1CC2	none
CN(c1ccccc1)S(=O)(=O)c1ccc(NC(=O)c2ccccc2)cc1	none (no result: ROMK primary)
c1ccc2c(c1)CC/C2=N/Nc1nc2ccccc2[nH]1	WT yeast gro inh 77, Lmaj promast 100
CC1(C)CC2(CCO1)C(Nc1ccccc1)=NC(=S)N2CC(N)=O (centres undefined)	none (no result: Diaph inh CS, ROMK primary, WT yeast gro inh, Lmaj promast, Diaphorase act)
CCC1CCCCN1CC(=O)c1c(C)[nH]c2ccc(OC)cc12 (centres undefined)	none (no result: Diaph inh CS, ROMK primary, WT yeast gro inh, Lmaj promast, Diaphorase act)
O=[N+]([O-])c1ccc(NNC(=S)Nc2ccccc2)cc1	Lmaj promast 53
Cc1cccc(-n2c(SCC(=O)O)nc3sc4c(c3c2=O)CCC4)c1	none (no result: Diaph inh CS, ROMK primary, WT yeast gro inh, Lmaj promast, Diaphorase act)
CCCCC(CC)C(=O)Nc1ccc(C#N)cc1 (centres undefined)	none
CC(C)C(=O)N=C1SC2CS(=O)(=O)CC2N1Cc1ccc(Cl)cc1 (centres undefined)	none (no result: Diaph inh CS, ROMK primary, WT yeast gro inh, Lmaj promast, Diaphorase act)
CCC(CO)n1c(=S)[nH]c2cc(OC)c(OC)cc2c1=O (centres undefined)	none (no result: ROMK primary)
O=C(Nc1nc(-c2ccc(S(=O)(=O)N3CCCC3)cc2)cs1)C1COc2ccccc2O1 (centres undefined)	Lmaj promast 84
S=C(NCCCN1CCOCC1)Nc1ccc(Cl)c(Cl)c1	Lmaj promast 95
CCOC(=O)C1=C(CC)Nc2ccccc2N=C1NC(=O)c1ccc(S(=O)(=O)N2CCCC2)cc1	none
COc1cccc(CNc2nc3ccccc3n2CCN2CCCCC2)c1OC	Lmaj promast 99.8
N#C/C(=C/c1cccn1-c1cccc(C(=O)O)c1)c1ccc(F)cc1	none
CCOC(=O)c1sc(NC(=O)Nc2ccccc2Cl)cc1C	Lmaj promast 80 (no result: ROMK primary)
CN(Cc1cn(C)nc1-c1ccc(Oc2ccccc2)cc1)CC1COCCO1 (centres undefined)	Lmaj promast 85 (no result: Cl transport mod)
CN(C)CC(C)(C)CNS(=O)(=O)c1cccc2nsnc12	none
C=CCc1cccc(CNc2nc3ccccc3n2C(C)C)c1O	WT yeast gro inh 70
O=C(c1ccc(S(=O)(=O)N2CCC(c3nc4ccccc4[nH]3)CC2)cc1)N1CCOCC1	Diaph inh CS 64 (no result: ROMK primary)
O=S1(=O)CC(O)C(NCCO)C1 (centres undefined)	none
COc1ccc(CN2CCC(CO)(CCOc3ccccc3)CC2)cc1C	Lmaj promast 85.0
COC(=O)c1cc(C(=O)OC)cc(-n2c(C)cc(C(=O)COC(=O)CNS(=O)(=O)c3ccc(C)cc3)c2C)c1	Lmaj promast 90
Cc1c(C(C)(C(=O)O)c2c(C)n(C)c3ccccc23)c2ccccc2n1C	none (no result: Diaph inh CS, ROMK primary, WT yeast gro inh, Lmaj promast, Diaphorase act)
S=C(NCCCN1CCOCC1)N1CCN(c2nc(-c3ccc(Cl)cc3)cs2)CC1	WT yeast gro inh 89, Lmaj promast 76
CCCOc1ccc(C(=O)NNC(=S)NC(C)=O)cc1	Lmaj promast 97 (no result: ROMK primary)
O=C(/C=C/c1ccccc1)NC1CCCc2ccccc21 (centres undefined)	none
C=CCNC(=O)c1cc(Cl)cc(Cl)c1	none (no result: Cl transport mod)
COC(=O)C1=NN(C(=O)c2ccccc2)C(C)(O)C1 (centres undefined)	none (no result: Cl transport mod)
CCSc1nnc(NC(=O)CSc2nnc(CNC(=O)c3ccccc3F)o2)s1	Lmaj promast 85.0
